Data on five substances can be found in publication PMC9798253 (Protein Science : A Publication of the Protein Society, 2023).

The test system of assay [1] is GST-tagged TRD domain of MECP2 (170–325 of NP_004983). Briefly: Peptide SPOT array binding of ADD peptides to GST-TRD. The following applies: 25 nM GST-TRD; 1 h; ECL detection (anti-GST). In outline:
(§1)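 The cellulose-bound peptide arrays included alanine-substituted variants. Purified protein was applied for 1 h. Detection used anti-GST (1:12,000) or anti-MBP (1:10,000) for 1 h, then HRP secondary for 1 h.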

Assay [2] concerns GST-TRD (TRD domain of MECP2). Nature of the assay: GST-pulldown of MBP-ADD. As to conditions: 1 μg each protein; 25 mM Tris/HCl pH 8, 200 mM KCl; 1 h, 6°C; SDS-PAGE. Format: binding.
Assay [3] concerns ADD D529A/D530A/D531A triple mutant. Briefly: Peptide SPOT array binding of TRD peptides to ADD triple mutant. More on the design: species or system human. As to conditions: 25 nM ADD mutant; 1 h; ECL detection. In outline: as §1

Regarding “ADD 496–510: ADD surface peptide on SPOT array, WT sequence”, the “TRD binding of ADD peptides on SPOT array” value (“TRD binding of ADD peptides” below) in assay [1] is reported as “showed TRD binding with the WT sequence”. As to “ADD 522–536: ADD surface peptide on SPOT array, WT sequence”, the “TRD binding of ADD peptides” value in assay [1] is given as “showed TRD binding with the WT sequence”. With “ADD 592–606: ADD surface peptide on SPOT array, WT sequence”, the “TRD binding of ADD peptides” value in assay [1] was “showed TRD binding with the WT sequence”. “MBP-ADD: ADD domain of DNMT3A (476–614 of Q9Y6K1) as maltose‐binding protein (MBP) fusion”: the “pulldown of MBP-ADD by GST-TRD” value in assay [2] is “strong and specific pulldown”. Turning to “TRD residues 214–228: 15mer SPOT peptide, TRD residues E214‐T228, WT peptide (EKSPGKLLVKMPFQT)”, in assay [3], the “binding of ADD D529A/D530A/D531A triple mutant to TRD peptide on SPOT array” value is “Binding was lost”.
